Measurements reported in article PMC3268193 (British Journal of Pharmacology, 2012).
Residue numbers refer to the chain shown, from its start. Entries after “also recorded” stand apart in the source; their conditions may differ.

Experiments:
[1] = target: T1, human P2X1 receptor WT (Homo sapiens, UniProt P51575); assay: Two-electrode voltage clamp, WT P2X1 receptor in Xenopus oocytes; assay type: cell-based
T1 sequence (P51575 1-399): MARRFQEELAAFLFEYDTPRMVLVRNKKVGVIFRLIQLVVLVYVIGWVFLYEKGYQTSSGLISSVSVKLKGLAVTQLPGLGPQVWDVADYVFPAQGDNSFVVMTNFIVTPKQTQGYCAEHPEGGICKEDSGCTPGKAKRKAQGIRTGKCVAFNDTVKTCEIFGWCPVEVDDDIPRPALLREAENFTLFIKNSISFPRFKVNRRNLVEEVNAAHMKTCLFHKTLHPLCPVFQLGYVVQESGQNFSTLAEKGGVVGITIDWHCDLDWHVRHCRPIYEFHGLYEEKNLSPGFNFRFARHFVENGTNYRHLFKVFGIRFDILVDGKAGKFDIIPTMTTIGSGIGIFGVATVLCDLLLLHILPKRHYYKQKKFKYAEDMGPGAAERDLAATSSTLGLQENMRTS

[2] = target: T2, human P2X2 receptor WT (Homo sapiens, UniProt Q9UBL9); assay: Two-electrode voltage clamp, WT P2X2 receptor in Xenopus oocytes; assay type: cell-based; settings: P2X2 WT
T2 sequence (Q9UBL9 1-471): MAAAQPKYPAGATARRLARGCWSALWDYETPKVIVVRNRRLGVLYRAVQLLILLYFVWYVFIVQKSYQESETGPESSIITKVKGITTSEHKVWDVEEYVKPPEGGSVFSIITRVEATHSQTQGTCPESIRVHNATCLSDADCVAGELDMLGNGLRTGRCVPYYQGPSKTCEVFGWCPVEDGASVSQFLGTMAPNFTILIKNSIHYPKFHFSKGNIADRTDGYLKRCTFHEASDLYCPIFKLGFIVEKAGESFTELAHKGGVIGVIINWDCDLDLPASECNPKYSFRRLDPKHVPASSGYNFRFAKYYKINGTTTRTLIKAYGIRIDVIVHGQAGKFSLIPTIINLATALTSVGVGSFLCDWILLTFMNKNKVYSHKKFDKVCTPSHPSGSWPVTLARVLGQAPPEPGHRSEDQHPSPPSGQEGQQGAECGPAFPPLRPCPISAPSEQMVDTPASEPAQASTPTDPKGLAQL

[3] = target: T3, P2X1 Cys2(1-6) chimera (Homo sapiens, UniProt P51575, A118P/A137L/A141G/A151Y/D154G/DEL120-123/E128S/F152Y/G124S/G131D/I144L/I161V/INS125RVHNAT/INS150P/K127L/K136E/K138D/K140L/K148R/N153Q/P134A/Q142N/R139M/S130A/T133V/T155P/V156S); assay: Two-electrode voltage clamp, chimera P2X1 Cys2; assay type: cell-based; settings: P2X1 Cys2(1-6)
T3 sequence (P51575 with tags, fused parts or gaps A118P/DEL120-123/G124S/INS125RVHNAT/K127L/E128S/S130A/G131D/T133V/P134A/K136E/A137L/K138D/R139M/K140L/A141G/Q142N/I144L/K148R/INS150P/A151Y/F152Y/N153Q/D154G/T155P/V156S/I161V): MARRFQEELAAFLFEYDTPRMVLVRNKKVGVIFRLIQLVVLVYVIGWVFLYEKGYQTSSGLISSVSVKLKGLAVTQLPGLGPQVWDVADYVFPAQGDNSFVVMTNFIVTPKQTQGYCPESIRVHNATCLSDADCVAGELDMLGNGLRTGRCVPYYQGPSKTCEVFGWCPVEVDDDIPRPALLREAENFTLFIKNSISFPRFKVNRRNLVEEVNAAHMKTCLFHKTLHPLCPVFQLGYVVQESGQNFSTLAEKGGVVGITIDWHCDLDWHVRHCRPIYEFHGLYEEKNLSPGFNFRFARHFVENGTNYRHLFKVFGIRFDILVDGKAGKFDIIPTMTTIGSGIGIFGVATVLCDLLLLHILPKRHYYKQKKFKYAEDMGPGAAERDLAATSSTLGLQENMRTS

[4] = target: T4, P2X2 receptor mutant D136K (Homo sapiens, UniProt Q9UBL9, D148K); assay: Two-electrode voltage clamp, P2X2 mutant D136K; assay type: cell-based; settings: read-out: ATP EC50
T4 sequence (Q9UBL9 1-471 D148K): T2 sequence (Q9UBL9 1-471) with D148K

[5] = test system: P2X1 Del mutant receptor; assay: Two-electrode voltage clamp, deletion mutant P2X1 Del; assay type: cell-based, human; settings: ATP 100 µM, up to 10 mM
In short: (§1)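 Human P2X1 deletion-mutant cRNA made by T7 in vitro transcription and injected into stage V Xenopus laevis oocytes. Oocytes kept at 18°C in ND96 (pH 7.5, with gentamicin) and recorded 2–6 days later. Two-electrode voltage clamp at −60 mV, with 1.8 mM BaCl2 replacing CaCl2 in the bath.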

[6] = target: T5, DelD P2X1 receptor (Homo sapiens, UniProt P51575, D154F/DEL118-152/DEL160-165/K157P/V156D); assay: Two-electrode voltage clamp, deletion mutant DelD P2X1; assay type: cell-based; settings: ATP up to 10 mM
T5 sequence (P51575 with tags, fused parts or gaps DEL118-152/D154F/V156D/K157P/DEL160-165): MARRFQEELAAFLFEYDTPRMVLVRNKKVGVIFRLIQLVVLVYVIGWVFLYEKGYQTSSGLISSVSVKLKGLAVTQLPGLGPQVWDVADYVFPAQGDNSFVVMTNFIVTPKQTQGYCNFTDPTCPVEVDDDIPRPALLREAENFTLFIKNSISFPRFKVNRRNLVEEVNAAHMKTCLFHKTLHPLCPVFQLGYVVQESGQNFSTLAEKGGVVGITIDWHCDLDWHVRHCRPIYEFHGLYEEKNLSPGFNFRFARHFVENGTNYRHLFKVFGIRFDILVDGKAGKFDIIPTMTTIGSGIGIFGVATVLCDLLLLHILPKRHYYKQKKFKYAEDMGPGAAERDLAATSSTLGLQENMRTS
In short: as §1

[7] = target: Dictyostelium P2X receptors; settings: read-out: EC50 for ATP; ref Ludlow et al., 2009; cited from earlier work

Q: Which “Decay Time” value ([1]; P2X1 WT, 100% to 50% decay of current) does the source give for `Nc1ncnc2c1ncn2[C@@H]1O[C@H](COP(=O)(O)OP(=O)(O)OP(=O)(O)O)[C@@H](O)[C@H]1O` [ATP] here?
A: Its value is 495 ± 45 ms.

Q: What about the “Peak amplitude of inward current” value ([1]; WT P2X1, ATP 100 µM, n = 12) of the same compound?
A: Its value is −9188 ± 590 nA.

Q: And the EC50 ([1]; read-out: ATP EC50, P2X1 WT)?
A: Its EC50 is about 0.75 µM.

Q: And the Decay of current ([2]; 100 µM ATP, 3 s application)?
A: The Decay of current was “no decay at end of 3 s pulse”.

Q: What about the EC50 ([2]; read-out: ATP EC50) of the same compound?
A: The EC50 was about 10 µM.

Q: What about the “Decay Time” value ([3]; 100% to 50% decay) of the same compound?
A: Its value is 1305 ± 176 ms.

Q: What about the EC50 ([3]; read-out: ATP EC50) of the same compound?
A: The EC50 was about 3 µM.

Q: And the EC50 [4]?
A: The EC50 was 3.87 µM.

Q: And the ATP-evoked current [5]?
A: Its ATP-evoked current is “barely detectable inward currents; also recorded: ineffective”.

Q: And the ATP-evoked current [6]?
A: The ATP-evoked current was “little or no response”.

Q: What about the EC50 [7] of the same compound?
A: Its EC50 is 100 to 500 µM.
